Laboratory results: ChEMBL document CHEMBL5107937, “Synthesis and antitumour evaluation of indole-2-carboxamides against paediatric brain cancer cells” (RSC Med Chem, 2021)

Tests used:
[1] = tested on: KNS-42; experiment: Cytotoxicity against human KNS-42 cells assessed as reduction in cell viability incubated for 72 hrs by PrestoBlue reagent based cell viability assay; type: functional; conditions: KNS-42, 72 h
Outline: (§1)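 Viability screen run in triplicate. IC50 is the compound dose giving 50% inhibition of cell viability, taken as cytotoxicity.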

[2] = tested on: KNS-42; experiment: Antiproliferative activity against human KNS-42 cells assessed as cell growth inhibition incubated for 72 hrs by MTT assay; type: functional, cell-based; conditions: KNS-42, 72 h
Outline: (§2)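 Proliferation screen run in triplicate. IC50 is the compound dose giving 50% inhibition of cell proliferation.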

[3] = molecular target: T1, Cannabinoid receptor 2 (Homo sapiens, UniProt P34972); experiment: Agonist activity at human CB2R expressed in mouse AtT20 cells at 10 uM by FLIPR membrane potential assay; type: functional, cell-based
T1 sequence (P34972 whole entry): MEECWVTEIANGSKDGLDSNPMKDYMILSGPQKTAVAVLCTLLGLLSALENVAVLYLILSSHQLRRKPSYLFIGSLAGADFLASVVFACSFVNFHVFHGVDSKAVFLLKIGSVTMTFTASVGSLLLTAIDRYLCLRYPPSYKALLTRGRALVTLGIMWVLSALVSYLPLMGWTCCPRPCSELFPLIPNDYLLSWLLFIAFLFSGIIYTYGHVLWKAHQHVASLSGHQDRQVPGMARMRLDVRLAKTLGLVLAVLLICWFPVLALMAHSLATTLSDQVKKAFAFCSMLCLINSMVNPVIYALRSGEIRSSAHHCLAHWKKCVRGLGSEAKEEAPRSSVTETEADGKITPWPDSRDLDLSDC
Outline: (§3)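 Agonist mode: AtT-20 cells stably transfected with human CB1R or human CB2R; membrane potential responses recorded.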

[4] = Antiproliferative activity against human BT-12 cells assessed as cell growth inhibition incubated for 72 hrs by MTT assay; type: functional, cell-based; conditions: BT-12, 72 h; outline: as §2
[5] = Octanol-water partition coefficient, logP of the compound; type: physicochemical
[6] = Cytotoxicity against human HFF-1 cells assessed as reduction in cell viability incubated for 72 hrs by PrestoBlue reagent based cell viability assay; type: toxicity; outline: as §1
[7] = molecular target: T2, Cannabinoid receptor 1 (Homo sapiens, UniProt P21554); experiment: Agonist activity at human CB1R expressed in mouse AtT20 cells at 10 uM by FLIPR membrane potential assay; type: functional, cell-based; outline: as §3
T2 sequence (P21554 whole entry): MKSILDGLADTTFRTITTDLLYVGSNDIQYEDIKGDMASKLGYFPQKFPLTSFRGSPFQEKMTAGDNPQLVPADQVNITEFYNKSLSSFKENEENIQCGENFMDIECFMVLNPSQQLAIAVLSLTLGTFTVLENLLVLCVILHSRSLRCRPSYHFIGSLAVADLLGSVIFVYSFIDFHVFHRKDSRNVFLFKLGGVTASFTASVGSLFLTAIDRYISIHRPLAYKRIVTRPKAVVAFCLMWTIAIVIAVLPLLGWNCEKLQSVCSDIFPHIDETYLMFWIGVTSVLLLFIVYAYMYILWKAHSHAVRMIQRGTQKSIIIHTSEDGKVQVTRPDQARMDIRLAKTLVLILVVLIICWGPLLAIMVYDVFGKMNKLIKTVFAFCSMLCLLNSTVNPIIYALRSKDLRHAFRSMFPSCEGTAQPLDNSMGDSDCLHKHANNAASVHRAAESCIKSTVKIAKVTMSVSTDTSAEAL

[8] = Cytotoxicity against human BT-16 cells assessed as reduction in cell viability incubated for 72 hrs by PrestoBlue reagent based cell viability assay; type: functional; conditions: BT-16, 72 h; outline: as §1
[9] = molecular target: T2, Cannabinoid receptor 1; experiment: Antagonist activity at human CB1R expressed in mouse AtT20 cells at 10 uM by FLIPR membrane potential assay; type: functional, cell-based
Outline: (§4)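 AtT-20 cells stably carrying human CB1R or human CB2R were pre-incubated with compound or vehicle for 60 minutes. 500 nM CP 55940 was then added and membrane potential responses were recorded. IC50 is for inhibition of the agonist response.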

[10] = tested on: Daoy; experiment: Antiproliferative activity against human Daoy cells assessed as cell growth inhibition incubated for 72 hrs by MTT assay; type: functional, cell-based; outline: as §2
[11] = Antiproliferative activity against human HFF-1 cells assessed as cell growth inhibition incubated for 72 hrs by MTT assay; type: toxicity, cell-based; outline: as §2
[12] = Antiproliferative activity against human BT-16 cells assessed as cell growth inhibition incubated for 72 hrs by MTT assay; type: functional, cell-based; conditions: BT-16, 72 h; outline: as §2
[13] = Cytotoxicity against human BT-12 cells assessed as reduction in cell viability incubated for 72 hrs by PrestoBlue reagent based cell viability assay; type: functional; conditions: BT-12, 72 h; outline: as §1
[14] = tested on: Daoy; experiment: Cytotoxicity against human Daoy cells assessed as reduction in cell viability incubated for 72 hrs by PrestoBlue reagent based cell viability assay; type: functional; outline: as §1
[15] = molecular target: T1, Cannabinoid receptor 2; experiment: Antagonist activity at human CB2R expressed in mouse AtT20 cells at 10 uM by FLIPR membrane potential assay; type: functional, cell-based; outline: as §4
[16] = molecular target: T2, Cannabinoid receptor 1; experiment: Antagonist activity at human CB1R expressed in mouse AtT20 cells by FLIPR membrane potential assay; type: functional, cell-based; outline: as §4
[17] = molecular target: T1, Cannabinoid receptor 2; experiment: Antagonist activity at human CB2R expressed in mouse AtT20 cells by FLIPR membrane potential assay; type: functional, cell-based
Outline: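 AtT-20 cells stably transfected with human CB2R; membrane potential response read out. Antagonist mode: cells pre-incubated with vehicle or compound for 60 min, then challenged with 500 nM CP 55940. IC50 derived from inhibition of the agonist response. Not active defined as <50% inhibition at 10 μM.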

O=C(NC12CC3CC(CC(C3)C1)C2)c1cc(=O)c2c(Cl)cc(Cl)cc2[nH]1
IC50 [1]: > 10 µM | IC50 [2]: > 10 µM

O=C(CC12CC3CC(CC(C3)C1)C2)Nc1nc2ccccc2[nH]1
IC50 [1]: > 10 µM | IC50 [2]: 6.46 µM

O=C(Cc1ccc(NC(=O)c2cc3c(F)cc(F)cc3[nH]2)cc1)NC12CC3CC(CC(C3)C1)C2
IC50 [1]: > 10 µM | IC50 [2]: 4.9 µM

O=C(NCc1ccccc1)c1cc2c(F)cc(F)cc2[nH]1
Activity [3]: < 50% | IC50 [4]: 7.44 µM | logP [5]: 3.17 | IC50 at 72 h [6]: 119 µM | Activity [7]: < 50% | IC50 [8]: 1.81 µM | IC50 [1]: 8.25 µM | inhibition [9]: < 50% | IC50 [10]: > 10 µM | IC50 at 72 h [11]: 65 µM | IC50 [12]: 6.06 µM | IC50 [13]: 0.89 µM | IC50 [14]: > 10 µM | inhibition [15]: < 50% | IC50 [2]: 9.85 µM

O=C(NC12CC3CC(CC(C3)C1)C2)c1cc(=O)c2cc(Cl)ccc2[nH]1
IC50 [1]: > 10 µM | IC50 [2]: 6.11 µM

O=C(NC12CC3CC(CC(C3)C1)C2)c1c[nH]c2c(Cl)c(Cl)ccc2c1=O
IC50 [1]: > 10 µM | IC50 [2]: 8.05 µM

O=C(NCCc1ccc2c(c1)OCO2)c1cc2c(F)cc(F)cc2[nH]1
Activity [3]: < 50% | IC50 [4]: 4.1 µM | logP [5]: 3.02 | IC50 at 72 h [6]: 81 µM | Activity [7]: < 50% | IC50 [8]: 2.72 µM | IC50 [1]: 2.34 µM | IC50 [16]: 0.373 µM | IC50 [10]: 9.91 µM | IC50 at 72 h [11]: 6.98 µM | IC50 [12]: 7.53 µM | IC50 [13]: 6.08 µM | IC50 [14]: 3.65 µM | inhibition [15]: < 50% | IC50 [2]: 2.88 µM

O=C(c1cc2c(F)cc(F)cc2[nH]1)N1CCN(C(=O)C23CC4CC(CC(C4)C2)C3)CC1
Activity [3]: < 50% | Activity [7]: < 50% | IC50 [1]: 5.04 µM | inhibition [9]: < 50% | inhibition [15]: < 50% | IC50 [2]: 6.62 µM

O=C(CNC(=O)c1cc2c(F)cc(F)cc2[nH]1)NC12CC3CC(CC(C3)C1)C2
IC50 [1]: > 10 µM | IC50 [2]: > 10 µM

O=C(NC12CC3CC(CC(C3)C1)C2)c1cc(=O)c2ccc(Br)cc2[nH]1
IC50 [1]: > 10 µM | IC50 [2]: > 10 µM

O=C(NC12CC3CC(CC(C3)C1)C2)c1cc(=O)c2ccc(Cl)c(Cl)c2[nH]1
IC50 [1]: > 10 µM | IC50 [2]: > 10 µM

O=C(NC12CC3CC(CC(C3)C1)C2)c1n[nH]c2ccccc12
IC50 [1]: > 10 µM | IC50 [2]: > 10 µM

COc1cccc(CNC(=O)c2cc3c(F)cc(F)cc3[nH]2)c1OC
IC50 [1]: > 10 µM | IC50 [2]: > 10 µM

O=C(NC12CC3CC(CC(C3)C1)C2)c1ccc(NC(=O)c2cc3c(F)cc(F)cc3[nH]2)cc1
IC50 [1]: > 10 µM | IC50 [2]: > 10 µM

O=C(NC12CC3CC(CC(C3)C1)C2)c1nc2ccccc2[nH]1
IC50 [1]: > 10 µM | IC50 [2]: > 10 µM

Cc1c(C(=O)c2cccc3ccccc23)c2cccc3c2n1[C@@H](CN1CCOCC1)CO3
IC50 [4]: 9.32 µM | logP [5]: 4.13 | IC50 at 72 h [6]: 0.023 µM | IC50 [8]: 4.74 µM | IC50 [1]: 8.02 µM | IC50 [10]: 6.09 µM | IC50 at 72 h [11]: 1.82 µM | IC50 [12]: 4.57 µM | IC50 [13]: 8.6 µM | IC50 [14]: > 10 µM | IC50 [2]: 8.07 µM

O=C(NC12CC3CC(CC(C3)C1)C2)c1cc2ccccc2n1CCCCO
IC50 [1]: 4.75 µM | IC50 [2]: > 10 µM

O=C(Nc1nc2ccccc2[nH]1)C12CC3CC(CC(C3)C1)C2
IC50 [1]: > 10 µM | IC50 [2]: > 10 µM

O=C(NC12CC3CC(CC(C3)C1)C2)c1c[nH]c2cc(Br)ccc2c1=O
IC50 [1]: > 10 µM | IC50 [2]: > 10 µM

O=C(NC12CC3CC(CC(C3)C1)C2)c1cc(=O)c2c(Cl)ccc(Cl)c2[nH]1
IC50 [1]: > 10 µM | IC50 [2]: > 10 µM

CCCC(C)(C)c1ccc2c(c1)OC(C)(C)[C@@H]1CC=C(C)C[C@@H]21
IC50 [1]: > 10 µM | IC50 [2]: > 10 µM

O=C(NCc1ccc2c(c1)OCO2)c1cc2c(F)cc(F)cc2[nH]1
IC50 [1]: > 10 µM | IC50 [2]: > 10 µM

Cc1cccc(CNC(=O)c2cc3c(F)cc(F)cc3[nH]2)c1
IC50 [1]: > 10 µM | IC50 [2]: > 10 µM

O=C(NC12CC3CC(CC(C3)C1)C2)c1c[nH]c2c(Cl)ccc(Cl)c2c1=O
Activity [3]: < 50% | IC50 [4]: 3.59 µM | IC50 at 72 h [6]: 7.04 µM | Activity [7]: < 50% | IC50 [8]: 1.96 µM | IC50 [1]: 9.06 µM | inhibition [9]: < 50% | IC50 [10]: 4.71 µM | IC50 at 72 h [11]: 3.85 µM | IC50 [12]: 4.88 µM | IC50 [13]: 5.15 µM | IC50 [14]: 1.54 µM | IC50 [17]: 1.28 µM | IC50 [2]: 2.92 µM

O=C(NCc1ccc(F)cc1)c1cc2c(F)cc(F)cc2[nH]1
Activity [3]: < 50% | IC50 [4]: 8.87 µM | logP [5]: 3.23 | IC50 at 72 h [6]: 281 µM | Activity [7]: < 50% | IC50 [8]: 5.5 µM | IC50 [1]: 3.41 µM | inhibition [9]: < 50% | IC50 [10]: > 10 µM | IC50 at 72 h [11]: 40 µM | IC50 [12]: 9.79 µM | IC50 [13]: 9.23 µM | IC50 [14]: 4.1 µM | inhibition [15]: < 50% | IC50 [2]: 4.34 µM

O=C(Nc1nc2ccccc2[nH]1)c1cc2c(F)cc(F)cc2[nH]1
Activity [3]: < 50% | IC50 [4]: 1.79 µM | logP [5]: 2.69 | IC50 at 72 h [6]: 115 µM | Activity [7]: < 50% | IC50 [8]: 1.37 µM | IC50 [1]: 4.49 µM | inhibition [9]: < 50% | IC50 [10]: 2.31 µM | IC50 at 72 h [11]: 3.03 µM | IC50 [12]: 5.41 µM | IC50 [13]: 7.65 µM | IC50 [14]: 1.02 µM | inhibition [15]: < 50% | IC50 [2]: 4.03 µM

O=C(NC12CC3CC(CC(C3)C1)C2)c1c[nH]c2ccc(Cl)cc2c1=O
IC50 [1]: > 10 µM | IC50 [2]: > 10 µM

O=C(NC12CC3CC(CC(C3)C1)C2)c1cc2ccccc2[nH]1
IC50 [1]: 0.33 µM | IC50 [2]: > 10 µM

O=C(NC12CC3CC(CC(C3)C1)C2)c1c[nH]c2cc(Cl)cc(Cl)c2c1=O
IC50 [1]: > 10 µM | IC50 [2]: 9.17 µM
